{"source": "ChEMBL document CHEMBL1138431", "about": "“Synthesis and cytotoxic activities of 4,5-diarylisoxazoles” (Bioorg Med Chem Lett, 2007)", "key": {"[1]": {"test_system": "HepG2", "assay": "Cytotoxicity against human HepG2 cells", "assay_type": "functional, cell-based", "method_in_brief": "(§1)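 Cells were grown under previously described culture conditions and tested in an MTT colorimetric assay.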"}, "[2]": {"assay": "Cytotoxicity against human […] cells", "assay_type": "functional, cell-based", "method_in_brief": "as §1"}, "[3]": {"test_system": "HepG2", "assay": "Cell cycle arrest in human HepG2 cells assessed as accumulation at G2/M phase at 10 nM after 24 hrs relative to control"}, "[4]": {"test_system": "HeLa", "assay": "Cytotoxicity against human HeLa cells", "assay_type": "functional, cell-based", "method_in_brief": "as §1"}, "[5]": {"test_system": "HepG2", "assay": "Cell cycle arrest in human HepG2 cells assessed as accumulation at G0/G1 phase at 10 nM after 24 hrs relative to control"}, "[6]": {"test_system": "HepG2", "assay": "Cell cycle arrest in human HepG2 cells assessed as accumulation at S phase at 10 nM after 24 hrs relative to control"}}}
{"smiles": "COc1ccc(-c2cnoc2-c2cc(OC)c(OC)c(OC)c2)cc1N", "values": [{"measurement": "IC50", "setting": "[1]", "value": 0.065, "unit": "nM"}, {"measurement": "IC50", "setting": "[2]", "value": 0.135, "unit": "nM"}, {"measurement": "Activity", "setting": "[3]", "value": 69.8, "unit": "%"}, {"measurement": "IC50", "setting": "[4]", "value": 0.022, "unit": "nM"}, {"measurement": "Activity", "setting": "[5]", "value": 2.81, "unit": "%"}, {"measurement": "Activity", "setting": "[6]", "value": 27.4, "unit": "%"}]}
{"smiles": "COc1ccc(/C=C\\c2cc(OC)c(OC)c(OC)c2)cc1O", "note": "[COMBRETASTATIN A4]", "values": [{"measurement": "IC50", "setting": "[1]", "value": 0.14, "unit": "nM"}, {"measurement": "IC50", "setting": "[2]", "value": 0.01, "unit": "nM"}, {"measurement": "Activity", "setting": "[3]", "value": 79.3, "unit": "%"}, {"measurement": "IC50", "setting": "[4]", "value": 2.75, "unit": "nM"}, {"measurement": "Activity", "setting": "[5]", "value": 1.68, "unit": "%"}, {"measurement": "Activity", "setting": "[6]", "value": 19, "unit": "%"}]}
